Activity calls are given as the source filed them. The rule behind the calls is not given here.
What was measured:
[1] = tested on: Porphyromonas gingivalis; assay: Antibacterial activity against Porphyromonas gingivalis CCUG 25893 assessed as growth inhibition at 25 to 200 uM incubated for 24 hrs by microtiter plate based assay; type: functional
Method in brief: (§1)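 Bacteria grown in Luria–Bertani broth; inoculum from fresh culture, serially diluted to 1 × 10^5 cells/mL. Samples dissolved in DMSO at 200 μM and serially 2-fold diluted down to 25 μM in 96-well plates. Incubated at 28 °C for 24 h. OD600 read before and after incubation. MIC taken as the lowest concentration giving ≥90% growth reduction. Triplicates.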

[2] = tested on: Micrococcus luteus; assay: Antibacterial activity against Micrococcus luteus NBRC 12708 assessed as growth inhibition at 25 to 200 uM incubated for 24 hrs by microtiter plate based assay; type: functional, organism-based; method in brief: as §1
[3] = tested on: NCI-H460; assay: Cytotoxicity against human NCI-H460 cells assessed as growth inhibition by SRB assay; type: functional
[4] = tested on: MCF7; assay: Cytotoxicity against human MCF7 cells assessed as growth inhibition by SRB assay; type: functional
[5] = tested on: HT-29; assay: Cytotoxicity against human HT-29 cells assessed as growth inhibition by SRB assay; type: functional; details: read-out: ED50 (the source's name)
[6] = tested on: Staphylococcus aureus; assay: Antibacterial activity against Staphylococcus aureus NBRC 12732 assessed as growth inhibition at 25 to 200 uM incubated for 24 hrs by microtiter plate based assay; type: functional; method in brief: as §1
[7] = tested on: Aspergillus niger; assay: Antifungal activity against Aspergillus niger NBRC 4066 assessed as growth inhibition at 25 to 200 uM incubated for 48 hrs by microtiter plate based assay; type: functional
Method in brief: (§2)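 Aspergillus niger grown in Sabouraud dextrose broth; inoculum 1 × 10^6 cells/mL. Samples dissolved in DMSO at 200 μM and 2-fold diluted down to 25 μM in 96-well plates. Incubated at 28 °C for 48 h. OD600 read before and after incubation. MIC taken as the lowest concentration giving ≥90% inhibition. Three replicates.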

[8] = tested on: Bacillus subtilis; assay: Antibacterial activity against Bacillus subtilis NBRC 3134 assessed as growth inhibition at 25 to 200 uM incubated for 24 hrs by microtiter plate based assay; type: functional; method in brief: as §1
[9] = tested on: Pseudomonas aeruginosa; assay: Antibacterial activity against Pseudomonas aeruginosa NBRC 12689 assessed as growth inhibition at 25 to 200 uM incubated for 24 hrs by microtiter plate based assay; type: functional, organism-based; method in brief: as §1
[10] = tested on: Staphylococcus aureus; assay: Antibacterial activity against Staphylococcus aureus NBRC 12732 assessed as growth inhibition at 80 uM incubated for 24 hrs by microtiter plate based assay; type: functional; details: NBRC 12732, 24 h, read-out: GI
[11] = tested on: Escherichia coli; assay: Antibacterial activity against Escherichia coli NBRC 3301 assessed as growth inhibition at 25 to 200 uM incubated for 24 hrs by microtiter plate based assay; type: functional, organism-based; method in brief: as §1
[12] = tested on: Saccharomyces cerevisiae; assay: Antimicrobial activity against Saccharomyces cerevisiae ATCC 9763 assessed as growth inhibition at 25 to 200 uM incubated for 24 hrs by microtiter plate based assay; type: functional, organism-based
Method in brief: as §2, with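 “Yeasts” for “Aspergillus niger”, “24” for “48”, “growth reduction.” for “inhibition.”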

[13] = tested on: Rhodotorula glutinis; assay: Antimicrobial activity against Rhodotorula glutinis NBRC 1125 assessed as growth inhibition at 25 to 200 uM incubated for 24 hrs by microtiter plate based assay; type: functional, organism-based
Method in brief: as §2, with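 “Yeasts” for “Aspergillus niger”, “24” for “48”, “growth reduction.” for “inhibition.”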

[14] = tested on: Bacillus subtilis; assay: Antibacterial activity against Bacillus subtilis NBRC 3134 assessed as growth inhibition at 20 uM incubated for 24 hrs by microtiter plate based assay; type: functional; details: NBRC 3134, 24 h, read-out: GI
[15] = tested on: Malassezia furfur; assay: Antimicrobial activity against Pityrosporum ovale CCUG 24229 assessed as growth inhibition at 25 to 200 uM incubated for 24 hrs by microtiter plate based assay; type: functional
Method in brief: as §2, with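 “Yeasts” for “Aspergillus niger”, “24” for “48”, “growth reduction.” for “inhibition.”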

Row | Structure (SMILES) | growth inhibition (GI) [1] | growth inhibition (GI) [2] | GI50 [3] | GI50 [4] | EC50 [5] | growth inhibition (GI) [6] | growth inhibition (GI) [7] | growth inhibition (GI) [8] | growth inhibition (GI) [9] | inhibition of growth at 80 µM [10] | growth inhibition (GI) [11] | growth inhibition (GI) [12] | growth inhibition (GI) [13] | inhibition of growth at 20 µM [14] | growth inhibition (GI) [15]
1 | C=C(C)[C@@H]1CC[C@]2(C)[C@H](CC[C@@H]3[C@@H]([C@](C)(O)CC[C@@H](O)C(C)(C)O)CC[C@]32C)[C@@]1(C)CCC(=O)OC | 60 - 89% | inactive | > 10 µM | > 10 µM | > 10 µM | >=90% | 60 - 89% | >=90% | inactive | ≥ 90% | inactive | inactive | inactive | ≥ 90% | inactive
2 | COC(=O)C(C)(C)[C@@H]1CC[C@]2(C)[C@H](CC[C@@H]3[C@@H]([C@](C)(O)CC[C@@H](O)C(C)(C)O)CC[C@]32C)[C@@]1(C)CC(=O)O | inactive | inactive | > 10 µM | > 10 µM | > 10 µM | inactive | inactive | inactive | inactive | – | inactive | inactive | inactive | – | inactive
3 | COC(=O)C(C)(C)[C@@H]1CC[C@]2(C)[C@H](CC[C@@H]3[C@@H]([C@](C)(O)CC[C@@H](O)C(C)(C)O)CC[C@]32C)[C@@]1(C)CC=O | inactive | inactive | > 10 µM | > 10 µM | > 10 µM | 60 - 89% | inactive | inactive | inactive | – | inactive | inactive | inactive | – | inactive
4 | COC(=O)C(C)(C)[C@@H]1CC[C@]2(C)[C@H](CC[C@@H]3[C@@H]([C@](C)(O)CC[C@@H](O)C(C)(C)O)CC[C@]32C)[C@@]1(C)/C=C/NC=O | 60 - 89% | inactive | > 10 µM | > 10 µM | > 10 µM | inactive | inactive | inactive | inactive | – | inactive | inactive | inactive | – | 60 - 89%
5 | COC(=O)C(C)(C)[C@@H]1CC[C@]2(C)[C@H](CC[C@@H]3[C@@H]([C@]4(C)CC[C@H](C(C)(C)O)O4)CC[C@]32C)[C@@]1(C)/C=C/NC=O | inactive | inactive | > 10 µM | > 10 µM | > 10 µM | inactive | inactive | inactive | inactive | – | inactive | inactive | inactive | – | inactive

Reference: ChEMBL document CHEMBL4477176, “Cyclopenta[b]benzofuran and Secodammarane Derivatives from the Stems of Aglaia stellatopilosa” (2016)
